Screening results: PubChem BioAssay, several laboratories
Ba/F3 V617F tox: reduced viability of JAK2V617F-dependent Ba/F3 cells, primary screen, JAK2V617F inhibitor project, cell-based, Ba/F3 EpoR-JAK2V617F, luminescence. 1.1% of 220,000 active. inhibition, % at 5.6 µM. AID 1446, 2008. ATP luminescence;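 active means inhibition above the campaign mean plus 3 SD over all tested compounds, cut at about 24% in these data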;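 further: cytokine-independent growth of Ba/F3 cells driven by EpoR plus mutant JAK2; 0% = DMSO-treated cells and 100% = JAK inhibitor I control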
MT stabilize HCS: microtubule stabilizers in HeLa cells, primary screen, imaging, high-content imaging; % tubulin-high responders, % at 10 µM; 0.83% of 200,000 active; HeLa tubulin immunostaining HCS, 24 h; share of cells brighter than vehicle mean+2SD;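 active means plate Z-score above 3 for both tubulin-high and condensed-nucleus cell shares, with cell loss under 80%, at 10 µM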;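 further: anti alpha tubulin signal scored within the nucleus-defined area of each cell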
b-catenin transl: modulators of beta-catenin nuclear translocation, primary screen, imaging, HeLa cells, immunofluorescence, high-content | nuclear translocation activity, % at 5 µM | 0.3% of 190,000 active;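 active means nuclear translocation activity above 50% at 5 µM, with a well cell count of 50 or more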;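 further: per-cell ratio of nuclear to cytoplasmic median beta-catenin stain intensity; plate controls were DMSO negative control for no effect and GSK-3 inhibitor IX positive control for full effect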
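System: HeLa cells, endogenous beta-catenin; compound dosing: 5 µM primary single dose, 0.1% DMSO, 0.02–20 µM confirmation series; incubation: 24 h compound exposure at 37°C, 5% CO2; signal: beta-catenin immunofluorescence imaging with DAPI; evaluation: % activation, nuclear-to-cytoplasmic median beta-catenin signal ratio per cell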
IEC-6 tox: cytotoxicity in IEC-6 intestinal epithelial cells, primary screen, cytotoxicity control for KLF5 inhibitor project, cell-based, luminescence; 0.78% of 290,000 active; inhibition, % at 5 µM; IEC-6 cytotoxicity, luminescence viability; AID 1825, 2009;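 further: 0% = plate median of test compound wells and 100% = cytotoxic reference compound wells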
KLF5 inh: KLF5 expression inhibitors, primary screen, DLD-1 cells, luminescence. DLD-1 KLF5 promoter-luciferase reporter. inhibition, % at 5 µM. 0.23% of 290,000 active;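 active means inhibition above a per-plate limit of that plate's mean compound inhibition plus 3 SD, cut at about 60% in these data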;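 further: 0% = DMSO wells and 100% = LY294002 at 200 µM; higher means less KLF5 promoter-driven luciferase light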
BaF3 parental: parental Ba/F3 cell viability inhibition, counter-screen for JAK2V617F inhibitor project, murine pro-B, CellTiter-Glo luminescence | CellTiter-Glo ATP luminescence | 1.1% of 220,000 active | AID 1486, 2009 | inhibition, % at 5.6 µM;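 active means inhibition above a per-campaign cutoff, the mean inhibition of all tested compounds plus 3 SD, cut at about 27% in these data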;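 further: 0% = DMSO wells and 100% = JAK Inhibitor I control wells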
IEC-6 cytotox cf: cytotoxic compounds in IEC-6 epithelial cells, confirmation, cytotoxicity control, cell-based, luminescence; shares compounds with IEC-6 tox; IEC-6 rat intestinal epithelial viability; inhibition, % at 5 µM; 63% of 1,900 active;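 further: 0% = vehicle and 100% = reference cytotoxic drug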
* marks the source's active call; other numbers are inactive results; / = no result given. Shown are actives, neighbours in structure and some others; about 2.1% of the full set was active somewhere. Unless noted, no stated cut-off is given here; in the data, active means inhibition above about 22%; inactive means the rest.

SMILES | Ba/F3 V617F tox | MT stabilize HCS | b-catenin transl | IEC-6 tox | KLF5 inh | BaF3 parental | IEC-6 cytotox cf
COc1c(OC)c(O)c2c(=O)cc(-c3c(O)cccc3O)oc2c1OC | 3 | 2 | 2 | 23* | -5 | 37* | 3
CN(C)c1ccc(/C=C/c2cc[n+]([O-])cc2)cc1 | 0 | 6 | -6 | 0 | -36 | -1 | /
COc1ccc(-c2c[n+]3c(n2-c2ccc(C)cc2)CCCCC3)cc1 | 94* | / | 2 | 29* | -12 | 73* | 21
CC(C)Cn1c(N)c(C(=O)CSc2nc3ccccc3c(=O)n2CCCN2CCOCC2)c(=O)n(C)c1=O | 2 | 3 | -1 | 0 | 3 | 6 | /
COc1cc(OC)cc(C(=O)NCC(=O)Nc2ccc(-c3ccccc3)cc2)c1 | / | / | / | 30* | -14 | / | 9
O=C1c2ccccc2C(=O)N1c1cccc2cccnc12 | 3 | 3 | / | 44* | -23 | 10 | 9
Cn1c(=O)c2c(nc(CN3CCN(C(=O)c4ccco4)CC3)n2CC(=O)C(C)(C)C)n(C)c1=O | / | / | / | -1 | 1 | / | /
COc1ccccc1-n1cnc2cc(NCc3ccco3)ccc21 | 74* | 32* | 131* | 80* | 56 | 78* | 56*
CCN(CC)c1ccc(/C=N/NC(=O)c2cnccn2)cc1 | 78* | 23* | 23 | 43* | 7 | 74* | 56*
COc1ccc(Nc2nc(N)c(C(=O)c3ccc(OC)cc3)s2)cc1 | / | / | / | 66* | 41 | / | 50*
CCOC(=O)C(NC(=O)Nc1ccc(Cl)cn1)(Oc1ccc(F)cc1)C(F)(F)F (centres undefined) | 7 | 2 | -3 | 25* | -3 | 12 | -4
O=c1[nH]c(=O)n([C@H]2C[C@H](O)[C@@H](CO)O2)cc1C(F)(F)F | 96* | 6 | / | 85* | 7 | 88* | 80*
Cc1ccc(/C=N/NC(=O)c2ccc3c(c2)OCCO3)s1 | 65* | / | 66* | 34* | -36 | 37* | 49*
COc1ccc(/C=C/C(=O)c2cc(Br)ccc2OC(=O)c2ccco2)cc1OC | 4 | 4 | 29 | 0 | 5 | 5 | /
O=C(CSc1ncnc2nc[nH]c12)c1ccc(Cl)cc1 | / | / | / | 41* | -14 | / | 23*
O=C(Cc1ccc(-c2ccccc2)cc1)NCc1cccnc1 | 18 | 13* | 45 | 25* | -1 | 20 | 25*
O=C1CCC(C(=O)Nc2cccc(Oc3ccccc3)c2)=NN1 | 0 | 2 | -2 | 8 | -56 | 1 | /
COc1ccccc1-c1cc(C(=O)N/N=C/c2cccs2)c2ccccc2n1 | -1 | 2 | / | -1 | 21 | 6 | /
COc1ccc(-c2cc(=O)c3ccccc3[nH]2)cc1 | -1 | 3 | / | 1 | 7 | 2 | /
O=C(C[n+]1ccc(C(=O)NCc2ccccc2)cc1)c1ccc2c(c1)OCCO2 | -3 | 2 | -1 | 4 | 20 | 2 | /
COC(=O)c1cc(COC(=O)c2nc3nccc(C)n3n2)oc1C | 0 | 2 | 2 | -8 | 0 | 4 | /
CCNC(=O)N1c2ccc(OCC)cc2C(C)=CC1(C)C | 0 | 4 | -6 | 1 | 4 | 3 | /
Cc1cc2nc(C3CCN(Cc4nnnn4Cc4cccs4)CC3)[nH]c2cc1C | 2 | 3 | -4 | 46* | -11 | 7 | 34*
COc1ccc(CN2CCNC(=O)C2CC(=O)NCC2CCOCC2)cc1C (centres undefined) | / | / | / | -1 | 6 | / | /
Cc1cccc(N2CCN(C(=O)c3c(-c4ccccc4)noc3C)CC2)c1C | / | / | / | 72* | 61 | / | 45*
N#C/C(=C\c1ccc([N+](=O)[O-])cc1)c1ccccn1 | 1 | 2 | 0 | 13 | -145 | 1 | /
COc1ccc(OCC(=O)Nc2ccccc2-c2ccccc2)cc1 | 4 | 34* | 1 | 28* | 10 | 7 | 15
